Test results taken from ChEMBL document CHEMBL4052710 (Bioorg Med Chem Lett, 2017).
pIC50: −log10 of the molar value. Active and inactive are the calls of the source. No cut-off for these calls is given here.

What was measured:
[1] = target: T1, Cyclin-dependent kinase 5/CDK5 activator 1 (Homo sapiens) (UniProt Q00535+Q15078); experiment: Inhibition of human CDK5/p35 at 1 uM by enzymatic radiometric assay; type: protein-complex assay
[2] = target: CDK18/Cyclin Y (Homo sapiens) (UniProt Q07002+Q8ND76); experiment: Inhibition of human CDK18/CyclinY at 1 uM by enzymatic radiometric assay; type: protein-complex assay
In short: (§1)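 Kinase panel run through the Eurofins KinaseProfiler, with compound at a fixed 1 µM. Values are means of two independent experiments.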

[3] = target: CDK12/Cyclin K (Homo sapiens) (UniProt O75909+Q9NYV4); experiment: Inhibition of human CDK12/CyclinK at 1 uM by enzymatic radiometric assay; type: protein-complex assay; in short: as §1
A549 [4] = experiment: Growth inhibition of human A549 cells incubated for 72 hrs at 10 uM by CCK8 assay; type: functional; conditions: A549, 72 h, read-out: GI
In short: (§2)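 CCK8 viability assay on a panel of human cancer cell lines, with an initial screen at fixed concentrations of 1 µM and 10 µM.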

NCI-H460 [5] = experiment: Growth inhibition of human H460 cells incubated for 72 hrs at 1 uM by CCK8 assay; type: functional; conditions: NCI-H460, 72 h, read-out: GI; in short: as §2
SiHa [6] = experiment: Growth inhibition of human SiHa cells incubated for 72 hrs at 10 uM by CCK8 assay; type: functional; conditions: read-out: GI; in short: as §2
[7] = target: CDK6/cyclin D3 (Homo sapiens) (UniProt P30281+Q00534); experiment: Inhibition of human CDK6/CyclinD3 at 1 uM by enzymatic radiometric assay; type: protein-complex assay
[8] = target: CDK7/Cyclin H/MNAT1 (Homo sapiens) (UniProt P51946+P50613+P51948); experiment: Inhibition of human CDK7/CyclinH/MAT1 at 1 uM by enzymatic radiometric assay; type: protein-complex assay
A549 [9] = experiment: Growth inhibition of human A549 cells incubated for 72 hrs at 1 uM by CCK8 assay; type: functional; conditions: A549, 72 h, read-out: GI; in short: as §2
[10] = target: Vascular endothelial growth factor receptor 2 (Homo sapiens, UniProt P35968); experiment: Inhibition of human VEGFR2 at 1 uM by enzymatic radiometric assay
[11] = target: CDK2/Cyclin A2 (Homo sapiens) (UniProt P24941+P20248); experiment: Inhibition of human CDK2/CyclinA at 1 uM by enzymatic radiometric assay; type: protein-complex assay; in short: as §1
[12] = target: CDK9/cyclin T1 (Homo sapiens) (UniProt O60563+P50750); experiment: Inhibition of human CDK9/CyclinT1 at 1 uM by enzymatic radiometric assay; type: protein-complex assay
T47D [13] = experiment: Growth inhibition of human T47D cells incubated for 72 hrs at 10 uM by CCK8 assay; type: functional; conditions: read-out: GI; in short: as §2
NCI-H460 [14] = experiment: Growth inhibition of human H460 cells incubated for 72 hrs at 10 uM by CCK8 assay; type: functional; conditions: NCI-H460, 72 h, read-out: GI; in short: as §2
[15] = target: Cyclin-dependent kinase 1/cyclin B1 (Homo sapiens) (UniProt P06493+P14635); experiment: Inhibition of human CDK1/CyclinB at 1 uM by enzymatic radiometric assay; type: protein-complex assay; in short: as §1
OVCAR-5 [16] = experiment: Growth inhibition of human OVCAR5 cells incubated for 72 hrs at 10 uM by CCK8 assay; type: functional; conditions: OVCAR-5, 72 h, read-out: GI; in short: as §2
NCI-H1299 [17] = experiment: Growth inhibition of human H1299 cells incubated for 72 hrs at 10 uM by CCK8 assay; type: functional; conditions: NCI-H1299, 72 h, read-out: GI; in short: as §2
[18] = target: Cyclin-dependent kinase 2/cyclin E1 (Homo sapiens) (UniProt P24864+P24941); experiment: Inhibition of human CDK2/CyclinE at 1 uM by enzymatic radiometric assay; type: protein-complex assay; in short: as §1
OVCAR-5 [19] = experiment: Growth inhibition of human OVCAR5 cells incubated for 72 hrs at 1 uM by CCK8 assay; type: functional; conditions: OVCAR-5, 72 h, read-out: GI; in short: as §2
[20] = target: CDK3/Cyclin E (Homo sapiens) (UniProt P24864+Q00526); experiment: Inhibition of human CDK3/CyclinE at 1 uM by enzymatic radiometric assay; type: protein-complex assay; in short: as §1
T47D [21] = experiment: Growth inhibition of human T47D cells incubated for 72 hrs at 1 uM by CCK8 assay; type: functional; conditions: read-out: GI; in short: as §2
[22] = target: CDK4/Cyclin D3 (Homo sapiens) (UniProt P11802+P30281); experiment: Inhibition of human CDK4/CyclinD3 at 1 uM by enzymatic radiometric assay; type: protein-complex assay; in short: as §1
[23] = target: T1, Cyclin-dependent kinase 5/CDK5 activator 1 (Homo sapiens); experiment: Inhibition of human CDK5/p25 at 1 uM by enzymatic radiometric assay; type: protein-complex assay
HeLa [24] = experiment: Growth inhibition of human HeLa cells incubated for 72 hrs at 1 uM by CCK8 assay; type: functional; conditions: read-out: GI; in short: as §2
HeLa [25] = experiment: Growth inhibition of human HeLa cells incubated for 72 hrs at 10 uM by CCK8 assay; type: functional; conditions: read-out: GI; in short: as §2
SiHa [26] = experiment: Growth inhibition of human SiHa cells incubated for 72 hrs at 1 uM by CCK8 assay; type: functional; conditions: read-out: GI; in short: as §2
NCI-H1299 [27] = experiment: Growth inhibition of human H1299 cells incubated for 72 hrs at 1 uM by CCK8 assay; type: functional; conditions: NCI-H1299, 72 h, read-out: GI; in short: as §2
T47D [28] = experiment: Growth inhibition of human T47D cells incubated for 72 hrs by CCK8 assay; type: functional, cell-based
MCF7 = experiment: Growth inhibition of human MCF7 cells incubated for 72 hrs by CCK8 assay; type: functional, cell-based; conditions: MCF7, 72 h
A549 [29] = experiment: Growth inhibition of human A549 cells incubated for 72 hrs by CCK8 assay; type: functional, cell-based; conditions: A549, 72 h
NCI-H1299 [30] = experiment: Growth inhibition of human H1299 cells incubated for 72 hrs by CCK8 assay; type: functional, cell-based; conditions: NCI-H1299, 72 h
NCI-H460 [31] = experiment: Growth inhibition of human H460 cells incubated for 72 hrs by CCK8 assay; type: functional, cell-based; conditions: NCI-H460, 72 h
T47D [32] = experiment: Induction of apoptosis in human T47D cells assessed as necrotic cells level at 5 uM incubated for 48 hrs by annexin V-FITC and propidium iodide staining based flow cytometry (reference value: 2.79%); type: functional
T47D [33] = experiment: Induction of cell cycle arrest in human T47D cells assessed as increase in G0/G1 phase accumulation incubated for 24 hrs by flow cytometry; type: functional, cell-based
T47D [34] = experiment: Induction of apoptosis in human T47D cells assessed as late apoptotic cells level at 5 uM incubated for 48 hrs by annexin V-FITC and propidium iodide staining based flow cytometry (reference value: 0.48%); type: functional
T47D [35] = experiment: Induction of apoptosis in human T47D cells assessed as viable cells level at 5 uM incubated for 48 hrs by annexin V-FITC and propidium iodide staining based flow cytometry (reference value: 96%); type: functional
T47D [36] = experiment: Induction of apoptosis in human T47D cells assessed as early apoptotic cells level at 5 uM incubated for 48 hrs by annexin V-FITC and propidium iodide staining based flow cytometry (reference value: 0.75%); type: functional

Chain of Vascular endothelial growth factor receptor 2 (P35968 whole entry): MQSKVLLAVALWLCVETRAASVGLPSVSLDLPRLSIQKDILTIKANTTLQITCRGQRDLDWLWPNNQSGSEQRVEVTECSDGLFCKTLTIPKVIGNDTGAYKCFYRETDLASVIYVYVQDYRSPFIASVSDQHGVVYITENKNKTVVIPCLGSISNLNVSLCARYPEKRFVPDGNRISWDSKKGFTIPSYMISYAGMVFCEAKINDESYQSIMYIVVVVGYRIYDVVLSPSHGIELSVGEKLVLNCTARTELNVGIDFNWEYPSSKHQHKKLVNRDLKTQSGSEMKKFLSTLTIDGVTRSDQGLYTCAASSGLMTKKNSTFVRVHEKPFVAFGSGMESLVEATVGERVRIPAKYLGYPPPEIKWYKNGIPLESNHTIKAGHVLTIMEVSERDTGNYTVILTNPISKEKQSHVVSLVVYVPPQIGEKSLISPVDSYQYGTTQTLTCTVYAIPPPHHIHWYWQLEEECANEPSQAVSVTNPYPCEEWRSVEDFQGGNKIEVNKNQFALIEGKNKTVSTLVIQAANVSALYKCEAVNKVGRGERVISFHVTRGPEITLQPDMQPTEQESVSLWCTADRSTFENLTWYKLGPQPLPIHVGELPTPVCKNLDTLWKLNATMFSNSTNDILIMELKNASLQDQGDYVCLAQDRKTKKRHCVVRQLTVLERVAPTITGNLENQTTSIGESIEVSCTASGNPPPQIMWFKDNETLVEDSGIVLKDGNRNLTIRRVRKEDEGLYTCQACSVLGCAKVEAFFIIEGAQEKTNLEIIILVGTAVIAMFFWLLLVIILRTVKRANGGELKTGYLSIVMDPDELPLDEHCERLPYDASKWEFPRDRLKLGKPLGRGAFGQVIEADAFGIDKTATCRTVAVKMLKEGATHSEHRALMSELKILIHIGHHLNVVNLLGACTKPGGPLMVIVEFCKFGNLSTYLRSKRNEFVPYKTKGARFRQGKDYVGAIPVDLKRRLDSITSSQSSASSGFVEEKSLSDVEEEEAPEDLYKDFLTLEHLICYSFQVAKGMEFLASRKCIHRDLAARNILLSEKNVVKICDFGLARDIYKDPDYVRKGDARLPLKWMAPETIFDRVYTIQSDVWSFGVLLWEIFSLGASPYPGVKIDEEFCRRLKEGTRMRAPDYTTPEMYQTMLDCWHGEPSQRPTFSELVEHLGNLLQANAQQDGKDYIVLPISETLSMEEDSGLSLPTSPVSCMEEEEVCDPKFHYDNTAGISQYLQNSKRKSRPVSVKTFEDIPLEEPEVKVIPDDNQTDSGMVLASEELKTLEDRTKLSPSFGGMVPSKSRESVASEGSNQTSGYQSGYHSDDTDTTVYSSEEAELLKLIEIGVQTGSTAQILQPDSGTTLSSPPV
T1 sequence (Q00535 whole entry): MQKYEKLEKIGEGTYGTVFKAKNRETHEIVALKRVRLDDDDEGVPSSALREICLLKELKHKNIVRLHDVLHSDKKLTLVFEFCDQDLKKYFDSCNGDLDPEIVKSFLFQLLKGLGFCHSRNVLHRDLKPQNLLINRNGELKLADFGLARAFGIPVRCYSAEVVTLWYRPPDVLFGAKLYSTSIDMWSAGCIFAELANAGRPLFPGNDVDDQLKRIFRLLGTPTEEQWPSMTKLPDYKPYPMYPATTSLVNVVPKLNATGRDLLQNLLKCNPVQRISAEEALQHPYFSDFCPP
T1 sequence (Q15078 99-307 partner limits assumed): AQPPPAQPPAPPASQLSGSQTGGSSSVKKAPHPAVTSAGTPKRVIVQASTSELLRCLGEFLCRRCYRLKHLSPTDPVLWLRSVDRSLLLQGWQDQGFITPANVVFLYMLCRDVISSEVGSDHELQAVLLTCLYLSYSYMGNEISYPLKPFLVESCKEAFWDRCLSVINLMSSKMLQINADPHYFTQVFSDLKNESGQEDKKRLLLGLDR
Chain of Cyclin-dependent kinase 1/cyclin B1 (Homo sapiens) (P06493 whole entry, looked up): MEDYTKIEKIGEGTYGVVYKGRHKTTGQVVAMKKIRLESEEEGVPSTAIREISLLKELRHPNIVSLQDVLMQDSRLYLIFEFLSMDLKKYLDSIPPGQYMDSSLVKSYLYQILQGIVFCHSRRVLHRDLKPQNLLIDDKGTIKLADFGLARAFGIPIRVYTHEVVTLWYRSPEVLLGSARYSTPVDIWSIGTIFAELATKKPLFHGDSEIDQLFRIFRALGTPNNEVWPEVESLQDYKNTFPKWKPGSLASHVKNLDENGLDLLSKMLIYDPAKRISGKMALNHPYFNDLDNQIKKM
Chain of Cyclin-dependent kinase 1/cyclin B1 (Homo sapiens) (P14635 whole entry, looked up): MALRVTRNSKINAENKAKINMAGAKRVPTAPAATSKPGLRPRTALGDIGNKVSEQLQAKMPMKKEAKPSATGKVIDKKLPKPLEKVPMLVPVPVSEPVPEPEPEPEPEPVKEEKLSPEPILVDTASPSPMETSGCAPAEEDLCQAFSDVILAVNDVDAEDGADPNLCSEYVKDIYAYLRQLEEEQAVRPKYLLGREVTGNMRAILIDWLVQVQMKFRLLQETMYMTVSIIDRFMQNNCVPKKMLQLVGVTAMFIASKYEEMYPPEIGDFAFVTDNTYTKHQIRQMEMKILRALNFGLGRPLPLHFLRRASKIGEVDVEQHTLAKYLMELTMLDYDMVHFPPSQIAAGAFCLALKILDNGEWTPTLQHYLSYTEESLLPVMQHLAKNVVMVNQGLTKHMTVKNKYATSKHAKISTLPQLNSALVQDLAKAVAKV
Chain of CDK12/Cyclin K (Homo sapiens) (O75909 whole entry, looked up): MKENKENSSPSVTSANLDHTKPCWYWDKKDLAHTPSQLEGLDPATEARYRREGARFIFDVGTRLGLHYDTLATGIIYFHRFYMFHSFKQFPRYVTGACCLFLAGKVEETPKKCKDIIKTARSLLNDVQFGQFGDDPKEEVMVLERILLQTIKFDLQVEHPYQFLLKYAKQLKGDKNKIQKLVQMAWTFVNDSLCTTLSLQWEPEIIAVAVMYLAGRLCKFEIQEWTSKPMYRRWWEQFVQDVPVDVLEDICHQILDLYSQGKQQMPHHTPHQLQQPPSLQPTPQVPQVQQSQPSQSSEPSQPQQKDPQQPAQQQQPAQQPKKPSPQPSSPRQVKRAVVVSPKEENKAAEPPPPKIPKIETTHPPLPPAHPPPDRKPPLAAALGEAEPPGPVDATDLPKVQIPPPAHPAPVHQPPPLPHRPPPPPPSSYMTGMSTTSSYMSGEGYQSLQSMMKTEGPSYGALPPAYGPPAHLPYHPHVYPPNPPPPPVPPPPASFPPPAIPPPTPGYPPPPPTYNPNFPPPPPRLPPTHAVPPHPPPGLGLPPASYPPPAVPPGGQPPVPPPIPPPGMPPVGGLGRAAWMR
Chain of CDK12/Cyclin K (Homo sapiens) (Q9NYV4 whole entry, looked up): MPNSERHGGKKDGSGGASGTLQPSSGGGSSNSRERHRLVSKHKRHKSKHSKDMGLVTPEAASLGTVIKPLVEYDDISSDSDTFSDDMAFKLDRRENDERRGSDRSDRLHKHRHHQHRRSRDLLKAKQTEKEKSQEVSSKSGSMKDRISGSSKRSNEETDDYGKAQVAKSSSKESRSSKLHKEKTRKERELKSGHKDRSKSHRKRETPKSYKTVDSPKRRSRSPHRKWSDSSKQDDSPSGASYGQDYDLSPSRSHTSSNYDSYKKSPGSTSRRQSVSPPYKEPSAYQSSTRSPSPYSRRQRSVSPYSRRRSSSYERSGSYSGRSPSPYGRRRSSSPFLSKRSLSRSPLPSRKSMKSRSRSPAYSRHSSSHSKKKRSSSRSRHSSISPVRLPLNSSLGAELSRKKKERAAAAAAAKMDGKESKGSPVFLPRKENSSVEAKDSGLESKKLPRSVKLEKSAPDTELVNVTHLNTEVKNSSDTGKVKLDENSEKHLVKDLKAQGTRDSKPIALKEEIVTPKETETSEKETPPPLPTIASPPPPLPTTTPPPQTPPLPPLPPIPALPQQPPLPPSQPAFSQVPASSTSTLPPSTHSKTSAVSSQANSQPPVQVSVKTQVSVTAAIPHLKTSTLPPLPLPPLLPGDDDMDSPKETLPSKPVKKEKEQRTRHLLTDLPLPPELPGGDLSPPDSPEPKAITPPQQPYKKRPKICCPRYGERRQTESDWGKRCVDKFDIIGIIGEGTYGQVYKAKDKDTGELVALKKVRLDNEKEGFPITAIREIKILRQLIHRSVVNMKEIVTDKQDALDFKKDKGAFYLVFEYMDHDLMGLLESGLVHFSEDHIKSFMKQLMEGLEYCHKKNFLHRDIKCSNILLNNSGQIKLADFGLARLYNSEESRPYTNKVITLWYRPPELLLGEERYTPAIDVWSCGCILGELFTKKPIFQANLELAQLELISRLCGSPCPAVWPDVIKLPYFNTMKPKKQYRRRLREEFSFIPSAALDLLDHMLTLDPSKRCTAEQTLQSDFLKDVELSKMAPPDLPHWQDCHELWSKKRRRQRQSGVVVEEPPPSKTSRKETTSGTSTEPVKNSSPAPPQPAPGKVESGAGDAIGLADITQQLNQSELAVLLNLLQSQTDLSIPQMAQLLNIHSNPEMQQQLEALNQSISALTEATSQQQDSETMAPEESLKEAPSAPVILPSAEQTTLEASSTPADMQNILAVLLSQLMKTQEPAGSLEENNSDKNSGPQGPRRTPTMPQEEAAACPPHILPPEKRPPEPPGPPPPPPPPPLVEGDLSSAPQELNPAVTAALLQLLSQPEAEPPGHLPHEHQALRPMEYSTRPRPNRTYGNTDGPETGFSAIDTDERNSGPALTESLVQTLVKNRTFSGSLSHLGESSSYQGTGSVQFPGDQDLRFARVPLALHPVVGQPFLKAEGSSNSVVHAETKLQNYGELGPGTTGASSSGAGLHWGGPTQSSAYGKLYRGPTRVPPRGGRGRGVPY

SMILES | inhibition of growth at 10 µM (A549 [4]) [%] | inhibition of growth at 1 µM (NCI-H460 [5]) [%] | inhibition of growth at 10 µM (SiHa [6]) [%] | inhibition of growth at 1 µM (A549 [9]) [%] | inhibition [10] [%] | inhibition of growth at 10 µM (T47D [13]) [%] | inhibition of growth at 10 µM (NCI-H460 [14]) [%] | inhibition of growth at 10 µM (OVCAR-5 [16]) [%] | inhibition of growth at 10 µM (NCI-H1299 [17]) [%] | inhibition of growth at 1 µM (OVCAR-5 [19]) [%] | inhibition of growth at 1 µM (T47D [21]) [%] | inhibition [22] [%] | inhibition of growth at 1 µM (HeLa [24]) [%] | inhibition of growth at 10 µM (HeLa [25]) [%] | inhibition of growth at 1 µM (SiHa [26]) [%] | inhibition of growth at 1 µM (NCI-H1299 [27]) [%] | further results
CN(C)C(=O)c1cc2cnc(Nc3ccc(NC(=O)C4(C(=O)Nc5ccc(O)cc5)CC4)cc3)nc2n1C1CCCC1 | 94.4 | 90.4 | 94.3 | 93.6 | 36 | 95.8 | 104 | 90.9 | 89.7 | 80.7 | 91.5 | 95 | 62.3 | 99.9 | 69.5 | 87.4 | inhibition [1]: 88%; inhibition [2]: 0%; inhibition [3]: 23%; inhibition [7]: 86%; inhibition [8]: -9%; inhibition [11]: 90%; inhibition [12]: 26%; inhibition [15]: 90%; inhibition [18]: 88%; inhibition [20]: 89%; inhibition [23]: 94%
COc1cc2nccc(Oc3ccc(NC(=O)C4(C(=O)Nc5ccc(F)cc5)CC4)cc3)c2cc1OC [CABOZANTINIB] |  |  |  |  |  |  |  |  |  |  |  |  |  |  |  |  | pIC50 (T47D [28]): 5.35; pIC50 (MCF7): 5.54; pIC50 (A549 [29]): 5.35; pIC50 (NCI-H1299 [30]): 5.72; pIC50 (NCI-H460 [31]): 5.25
CN(C)C(=O)c1cc2cnc(Nc3ccc(NC(=O)C4(C(=O)Nc5ccc(Cl)c(C(F)(F)F)c5)CC4)cc3)nc2n1C1CCCC1 | 88.1 | 2.1 | 61.1 | 1.1 | 4 | 55.8 | 91.9 | 48 | 90.4 | -2.4 | 6.9 | 24 | 16.5 | 55.6 | -11.2 | 39.5 | 
CN(C)C(=O)c1cc2cnc(Nc3ccc(NC(=O)C4(C(=O)Nc5ccc(F)cc5)CC4)cc3F)nc2n1C1CCCC1 |  | 11.9 | 44.4 |  | 33 | 67.9 | 53 | 33 | 82.6 | -0.9 | 6.3 | 87 | 6.2 | 49.5 | 6.6 | 52.3 | 
CN(C)C(=O)c1cc2cnc(Nc3ccc(N)cn3)nc2n1C1CCCC1 |  | -0.6 | 61.5 |  |  | 61.1 | 62 | 68 | 82.1 | 12.3 | 18.8 |  | 3.7 | 68.7 | -21.2 | 60.1 | 
CN(C)C(=O)c1cc2cnc(Nc3ccc(NC(=O)C4(C(=O)Nc5cccc(O)c5)CC4)cc3)nc2n1C1CCCC1 |  | 75.5 | 75.7 |  | 24 | 83.7 | 94.9 | 86 | 78.5 | 58.5 | 80.7 | 94 | 57 | 96.6 | -19.8 | 77.5 | 
CN(C)C(=O)c1cc2cnc(Nc3ccc(N4CCNCC4)cn3)nc2n1C1CCCC1 [RIBOCICLIB] |  |  |  |  |  |  |  |  |  |  |  |  |  |  |  |  | pIC50 (MCF7): < 5.00; Activity (T47D [32]): 1.94%; pIC50 (A549 [29]): < 5.00; pIC50 (NCI-H1299 [30]): 5.12; Activity (T47D [33]): Active; Activity (T47D [34]): 2.91%; pIC50 (NCI-H460 [31]): < 5.00; Activity (T47D [35]): 94.8%; Activity (T47D [36]): 0.34%
Nc1ccc(NC(=O)C2(C(=O)Nc3ccc(F)cc3)CC2)cc1F | 14.6 | 26.7 | 36 | 16.3 |  | 30.4 | 62.9 | 9.7 | 59.2 | 6.7 | 5.6 |  | 14 | 71.8 | 21.7 | 46.2 | 
CN(C)C(=O)c1cc2cnc(Nc3ccc(NC(=O)C4(C(=O)Nc5ccccc5F)CC4)cc3)nc2n1C1CCCC1 | 88.6 | 28.2 | 103 | 79.1 | -2 | 97.8 | 93.1 | 82.6 | 89.6 | 58 | 85.2 | 75 |  |  | 63.4 | 70.2 | 
